Assay results as given in ChEMBL document CHEMBL1165950, “Design and synthesis of new potent anticancer pyrazoles with high FLT3 kinase inhibitory selectivity” (Bioorg Med Chem, 2010).

Legend:
Format in all cases: functional
[1] = system: T47D; experiment: Cytotoxicity against human T47D cells assessed as cell growth at 10 uM after 48 hrs by sulforhodamine B assay; conditions: read-out: Activity
[2] = system: BT-549; experiment: Cytotoxicity against human BT549 cells assessed as cell growth at 0.001 uM after 48 hrs by sulforhodamine B assay; conditions: BT-549, 48 h, read-out: Activity
Outline: (§1)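 NCI-60 five-dose screen. Cells were grown in RPMI 1640 with 5% FBS and 2 mM L-glutamine, plated at 5000–40,000 cells/well and preincubated for 24 h. Time-zero plates were TCA-fixed. DMSO-solubilized drug was added at five concentrations (10-fold or ½-log serial dilutions) for 48 h at 37 °C, 5% CO2. Cells were TCA-fixed, stained with 0.4% SRB and read at 515 nm. Percent growth used time-zero, control and test absorbances.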

[3] = system: CCRF-CEM; experiment: Cytotoxicity against human CCRF-CEM cells assessed as cell growth at 0.01 uM after 48 hrs by sulforhodamine B assay; conditions: read-out: Activity; outline: as §1
[4] = Cytotoxicity against human RPMI8266 cells assessed as cell growth at 1 uM after 48 hrs by sulforhodamine B assay; conditions: read-out: Activity
[5] = system: SNB-75; experiment: Cytotoxicity against human SNB75 cells assessed as cell growth at 10 uM; conditions: read-out: Activity
Outline: (§2)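 NCI-60 screen: cells grown in RPMI 1640 with 5% FBS and 2 mM L-glutamine, plated at 5000–40,000 cells/well according to doubling time, and preincubated 24 h at 37 °C, 5% CO2. The single 10 µM dose (DMSO stock) was added, then incubated 48 h. Cells were TCA-fixed and stained with 0.4% SRB, read at 515 nm, and growth % calculated against time-zero and control plates.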

[6] = system: RXF 393; experiment: Cytotoxicity against human RXF393 cells assessed as cell growth at 10 uM; conditions: read-out: Activity; outline: as §2
[7] = system: PC-3; experiment: Cytotoxicity against human PC3 cells assessed as cell growth at 10 uM; conditions: read-out: Activity; outline: as §2
[8] = system: SW-620; experiment: Cytotoxicity against human SW620 cells assessed as cell growth at 0.01 uM after 48 hrs by sulforhodamine B assay; conditions: SW-620, 48 h, read-out: Activity
[9] = system: IGROV-1; experiment: Cytotoxicity against human IGROV1 cells assessed as cell growth at 0.01 uM after 48 hrs by sulforhodamine B assay; conditions: IGROV-1, 48 h, read-out: Activity
[10] = system: PC-3; experiment: Cytotoxicity against human PC3 cells assessed as cell growth at 0.01 uM after 48 hrs by sulforhodamine B assay; conditions: PC-3, 48 h, read-out: Activity
[11] = system: NCI-H23; experiment: Cytotoxicity against human NCI-H23 cells assessed as cell growth at 0.001 uM after 48 hrs by sulforhodamine B assay; conditions: NCI-H23, 48 h, read-out: Activity
[12] = system: HCC 2998; experiment: Cytotoxicity against human HCC2998 cells assessed as cell growth at 0.001 uM after 48 hrs by sulforhodamine B assay; conditions: HCC 2998, 48 h, read-out: Activity
[13] = system: HCT-15; experiment: Cytotoxicity against human HCT15 cells assessed as cell growth at 0.001 uM after 48 hrs by sulforhodamine B assay; conditions: HCT-15, 48 h, read-out: Activity
[14] = system: SK-MEL-2; experiment: Cytotoxicity against human SK-MEL-2 cells assessed as cell growth at 0.001 uM after 48 hrs by sulforhodamine B assay; conditions: SK-MEL-2, 48 h, read-out: Activity
[15] = system: KM12; experiment: Growth inhibition of human KM12 cells after 48 hrs by sulforhodamine B assay; conditions: KM12, 48 h; for CC50: read-out: LC50 (the source's name)
Outline: (§3)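 NCI 60-cell screen, five-dose mode. Cells grown in RPMI 1640 with 5% FBS and 2 mM L-glutamine and plated at 5000-40,000 cells/well according to doubling time. After 24 h preincubation, a Tz plate was TCA-fixed. Five concentrations (10-fold or 1/2 log dilutions) were applied for 48 h at 37 °C. SRB staining read at 515 nm. IC50 taken from [(Ti-Tz)/(C-Tz)]×100 = 50.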

[16] = system: SW-620; experiment: Growth inhibition of human SW620 cells after 48 hrs by sulforhodamine B assay; conditions: SW-620, 48 h; for CC50: read-out: LC50 (the source's name); outline: as §3
[17] = system: SF-295; experiment: Growth inhibition of human SF295 cells after 48 hrs by sulforhodamine B assay; conditions: SF-295, 48 h; for CC50: read-out: LC50 (the source's name); outline: as §3
[18] = system: LOX IMVI; experiment: Growth inhibition of human LOXIMVI cells after 48 hrs by sulforhodamine B assay; conditions: for CC50: read-out: LC50 (the source's name); outline: as §3
[19] = system: M14; experiment: Growth inhibition of human M14 cells after 48 hrs by sulforhodamine B assay; conditions: M14, 48 h; for CC50: read-out: LC50 (the source's name); outline: as §3
[20] = system: OVCAR-5; experiment: Growth inhibition of human OVCAR5 cells after 48 hrs by sulforhodamine B assay; conditions: OVCAR-5, 48 h; for CC50: read-out: LC50 (the source's name); outline: as §3
[21] = system: MCF7; experiment: Cytotoxicity against human MCF7 cells assessed as cell growth at 0.01 uM after 48 hrs by sulforhodamine B assay; conditions: MCF7, 48 h, read-out: Activity
[22] = Cytotoxicity against human Hs 578T cells assessed as cell growth at 0.01 uM after 48 hrs by sulforhodamine B assay; conditions: read-out: Activity
[23] = system: MDA-MB-468; experiment: Cytotoxicity against human MDA-MB-468 cells assessed as cell growth at 0.01 uM after 48 hrs by sulforhodamine B assay; conditions: MDA-MB-468, 48 h, read-out: Activity
[24] = system: OVCAR-4; experiment: Cytotoxicity against human OVCAR4 cells assessed as cell growth at 1 uM after 48 hrs by sulforhodamine B assay; conditions: OVCAR-4, 48 h, read-out: Activity
[25] = system: OVCAR-8; experiment: Cytotoxicity against human OVCAR8 cells assessed as cell growth at 1 uM after 48 hrs by sulforhodamine B assay; conditions: OVCAR-8, 48 h, read-out: Activity
[26] = system: NCI-H226; experiment: Cytotoxicity against human NCI-H226 cells assessed as cell growth at 10 uM; conditions: read-out: Activity; outline: as §2
[27] = system: NCI-H522; experiment: Cytotoxicity against human NCI-H522 cells assessed as cell growth at 10 uM; conditions: read-out: Activity; outline: as §2
[28] = system: A549; experiment: Cytotoxicity against human A549 cells assessed as cell growth at 10 uM after 48 hrs by sulforhodamine B assay; conditions: A549, 48 h, read-out: Activity; outline: as §1
[29] = system: HOP-62; experiment: Cytotoxicity against human HOP62 cells assessed as cell growth at 10 uM after 48 hrs by sulforhodamine B assay; conditions: HOP-62, 48 h, read-out: Activity
[30] = system: HOP-92; experiment: Cytotoxicity against human HOP92 cells assessed as cell growth at 10 uM after 48 hrs by sulforhodamine B assay; conditions: HOP-92, 48 h, read-out: Activity
[31] = system: NCI-H522; experiment: Cytotoxicity against human NCI-H522 cells assessed as cell growth at 10 uM after 48 hrs by sulforhodamine B assay; conditions: NCI-H522, 48 h, read-out: Activity
[32] = system: BT-549; experiment: Cytotoxicity against human BT549 cells assessed as cell growth at 10 uM after 48 hrs by sulforhodamine B assay; conditions: BT-549, 48 h, read-out: Activity; outline: as §1

Cc1cc(O)cc(-c2nn(CC#N)cc2-c2ccnc(-c3ccc(Oc4ccccc4)cc3)c2)c1
growth at 10 µM [1]: -67%
growth at 0.001 µM [2]: 96%
growth at 0.01 µM [3]: 93%
growth at 1 µM [4]: -20%
growth at 10 µM [5]: 40%
growth at 10 µM [6]: 24.6%
growth at 10 µM [7]: 66.4%
growth at 0.01 µM [8]: 88%
growth at 0.01 µM [9]: 83%
growth at 0.01 µM [10]: 86%
growth at 0.001 µM [11]: 91%
growth at 0.001 µM [12]: 96%
growth at 0.001 µM [13]: 94%
growth at 0.001 µM [14]: 91%
GI50 [15]: 1.92 µM
TGI [15]: 4.87 µM
CC50 [15]: 15.3 µM
GI50 [16]: 1.94 µM
TGI [16]: 4.33 µM
CC50 [16]: 9.63 µM
GI50 [17]: 4.42 µM
TGI [17]: 21.2 µM
CC50 [17]: 75.2 µM
GI50 [18]: 1.87 µM
TGI [18]: 3.39 µM
CC50 [18]: 6.13 µM
GI50 [19]: 1.7 µM
TGI [19]: 3.12 µM
CC50 [19]: 5.73 µM
GI50 [20]: 4.84 µM
TGI [20]: 19.2 µM
CC50 [20]: 48.3 µM
growth at 0.01 µM [21]: 92%
growth at 0.01 µM [22]: 91%
growth at 0.01 µM [23]: 85%
growth at 1 µM [24]: 21%
growth at 1 µM [25]: -30%
growth at 10 µM [26]: 70.3%
growth at 10 µM [27]: 36%
growth at 10 µM [28]: -71%
growth at 10 µM [29]: -93%
growth at 10 µM [30]: -65%
growth at 10 µM [31]: -93%
growth at 10 µM [32]: -81%

Cc1cc(O)cc(-c2nn(CC#N)cc2-c2ccnc(-c3ccc(N(C)C)cc3)c2)c1
growth at 10 µM [1]: -44%
growth at 0.001 µM [2]: 96%
growth at 0.01 µM [3]: 96%
growth at 1 µM [4]: 15%
growth at 10 µM [5]: -12.8%
growth at 10 µM [6]: 64.7%
growth at 10 µM [7]: 40.4%
growth at 0.01 µM [8]: 90%
growth at 0.01 µM [9]: 94%
growth at 0.01 µM [10]: 92%
growth at 0.001 µM [11]: 94%
growth at 0.001 µM [12]: 91%
growth at 0.001 µM [13]: 86%
growth at 0.001 µM [14]: 94%
GI50 [15]: 1.63 µM
TGI [15]: 7.66 µM
CC50 [15]: 29.2 µM
GI50 [16]: 2.83 µM
TGI [16]: 17.5 µM
CC50 [16]: > 100 µM
GI50 [17]: 2.18 µM
TGI [17]: 8.71 µM
CC50 [17]: 84.1 µM
GI50 [18]: 5.13 µM
TGI [18]: 17.8 µM
CC50 [18]: 47.7 µM
GI50 [19]: 1.83 µM
TGI [19]: 4.76 µM
CC50 [19]: 20.4 µM
GI50 [20]: 1.49 µM
TGI [20]: 60.4 µM
CC50 [20]: > 100 µM
growth at 0.01 µM [21]: 89%
growth at 0.01 µM [22]: 95%
growth at 0.01 µM [23]: 91%
growth at 1 µM [24]: 27%
growth at 1 µM [25]: 27%
growth at 10 µM [26]: 35.8%
growth at 10 µM [27]: 14.5%
growth at 10 µM [28]: -8%
growth at 10 µM [29]: -22%
growth at 10 µM [30]: -12%
growth at 10 µM [31]: -57%
growth at 10 µM [32]: -43%

COc1cc(C)cc(-c2nn(CC#N)cc2-c2ccnc(-c3ccc(N(C)C)cc3)c2)c1
growth at 10 µM [1]: -32%
growth at 0.001 µM [2]: 105%
growth at 0.01 µM [3]: 100%
growth at 1 µM [4]: 1%
growth at 10 µM [5]: -25.5%
growth at 10 µM [6]: -17.1%
growth at 10 µM [7]: 31.6%
growth at 0.01 µM [8]: 90%
growth at 0.01 µM [9]: 101%
growth at 0.01 µM [10]: 96%
growth at 0.001 µM [11]: 93%
growth at 0.001 µM [12]: 106%
growth at 0.001 µM [13]: 99%
growth at 0.001 µM [14]: 117%
GI50 [15]: 0.31 µM
TGI [15]: 1.62 µM
CC50 [15]: 25.5 µM
GI50 [16]: 0.332 µM
TGI [16]: > 100 µM
CC50 [16]: > 100 µM
GI50 [17]: 0.304 µM
TGI [17]: 1.91 µM
CC50 [17]: > 100 µM
GI50 [18]: 0.681 µM
TGI [18]: 14.8 µM
CC50 [18]: > 100 µM
GI50 [19]: 0.258 µM
TGI [19]: 0.769 µM
CC50 [19]: > 100 µM
GI50 [20]: 3.98 µM
TGI [20]: > 100 µM
CC50 [20]: > 100 µM
growth at 0.01 µM [21]: 38%
growth at 0.01 µM [22]: 100%
growth at 0.01 µM [23]: 74%
growth at 1 µM [24]: 21%
growth at 1 µM [25]: 14%
growth at 10 µM [26]: 24.9%
growth at 10 µM [27]: -14.9%
growth at 10 µM [28]: -6%
growth at 10 µM [29]: -13%
growth at 10 µM [30]: -13%
growth at 10 µM [31]: -64%
growth at 10 µM [32]: -30%
